Reference: PMC11364517 (Neuron, 2024)

What was measured:
GRABNE2m [1] = assay: Ligand selectivity of GRABNE2m expressed in HEK293T cells; assay type: cell-based; settings: for fluorescence response of GRABNE2m to the ligand: HEK293T cells, trace amines and NE metabolites in full doses (Fig. S2C, S2D)
GRABNE2h [2] = assay: Ligand selectivity of GRABNE2h expressed in HEK293T cells; assay type: cell-based; settings: for fluorescence response of GRABNE2h to the ligand: HEK293T cells, trace amines and NE metabolites in full doses (Fig. S2C, S2D)
GRABNE2m [3] = settings: read-out: apparent affinity values (EC50); n = 3
GRABNE2h [4] = settings: read-out: apparent affinity values (EC50); n = 3
[5] = test system: optogenetically evoked NE release in the LC; assay: Fiber photometry in the LC of freely moving TH-Cre mice during optogenetic; assay type: in vivo; settings: i.p. injection; GRABNE2m and GRABNE2h
Outline: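 Mice received hSyn-GRABNE2m or NE2h AAV plus Cre-dependent C1V1-YFP AAV (1 × 10¹³ genomic copies per ml) in the LC at 100 nl/min, 500 nl, under Avertin (500 mg/kg i.p.) or 1.5% isoflurane. LC fibres (105/125 μm) were implanted four weeks later. Photometry used a 473-nm laser, 25 μW at the fibre tip. Test compound was given i.p.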

| SMILES | fluorescence response of GRABNE2m to the ligand (GRABNE2m [1]) | fluorescence response of GRABNE2h to the ligand (GRABNE2h [2]) | other results |
| --- | --- | --- | --- |
| COc1cc(C(O)CO)ccc1O (stereo not shown) [3-methoxy-4-hydroxyphenylglycol] | not respond | not respond |  |
| NCCc1ccc(O)c(O)c1 [DA, dopamine] |  |  | EC50 (GRABNE2m [3]): 20 µM; EC50 (GRABNE2h [4]): 9 µM |
| Fc1ccc(C(OCCN2CCN(CCCc3ccccc3)CC2)c2ccc(F)cc2)cc1 [GBR-12909] |  |  | effect on decay kinetics of the optogenetically evoked response [5]: no effect |
| NC[C@H](O)c1ccc(O)c(O)c1 [NE, norepinephrine] |  |  | EC50 (GRABNE2m [3]): 0.38 µM; EC50 (GRABNE2h [4]): 0.19 µM |
| CC(=O)OCC[N+](C)(C)C [acetylcholine] | do not respond | do not respond |  |
| Nc1ncnc2c1ncn2[C@@H]1O[C@H](CO)[C@@H](O)[C@H]1O [adenosine] | do not respond | do not respond |  |
| CCc1cc(Cl)c(OC)c(C(=O)NC[C@@H]2CCCN2CC)c1O [eticlopride] |  |  | effect on decay kinetics of the optogenetically evoked response [5]: no effect |
| N[C@@H](CCC(=O)O)C(=O)O [glutamate, L-Glutamic acid] | do not respond | do not respond |  |
| NCCc1c[nH]cn1 [histamine] | do not respond | do not respond |  |
| CC(C)NCC(O)c1ccc(O)c(O)c1 (stereo not shown) [isoprenaline] | do not respond | do not respond |  |
| COc1cc(C(O)CN)ccc1O (stereo not shown) [normetanephrine] | not respond | not respond |  |
| NCC(O)c1ccc(O)cc1 (stereo not shown) [octopamine] | not respond | not respond |  |
| NCCc1ccccc1 [phenethylamine] | not respond | not respond |  |
| NCCc1c[nH]c2ccc(O)cc12 [serotonin] | do not respond | do not respond |  |
| NCCc1ccc(O)cc1 [tyramine] | not respond | not respond |  |
| COc1cc(C(O)C(=O)O)ccc1O (stereo not shown) [vanillylmandelic acid] | not respond | not respond |  |
| COC(=O)[C@@H]1[C@H]2C[C@H]3c4[nH]c5ccccc5c4CCN3C[C@@H]2CC[C@@H]1O [yohimbine] |  |  | block of the NE-induced response of GRABNE2m (GRABNE2m [1]; HEK293T cells (Fig. S2D)): blocked; block of the NE-induced response of GRABNE2h (GRABNE2h [2]; HEK293T cells (Fig. S2D)): blocked |
| NCCCC(=O)O [γ-aminobutyric acid] | do not respond | do not respond |  |
